Measurements as given in ChEMBL document CHEMBL3822423 (J Med Chem, 2016).
In brackets after ≈: the same amount, converted by molar mass. Activity calls are given as the source filed them. No cut-off for these calls is given here.

What was measured:
Bacillus [1] = assay: Antibacterial activity against Bacillus proteus ATCC 13315 after 18 to 24 hrs; type: functional
[2] = (§1) Antibacterial activity against Eberthella typhosa ATCC 14028 after 18 to 24 hrs; type: functional
Micrococcus luteus = assay: Antibacterial activity against Micrococcus luteus ATCC 4698 after 18 to 24 hrs; type: functional; conditions: NCTC 2665
Escherichia coli = assay: Antibacterial activity against Escherichia coli ATCC 25922 after 18 to 24 hrs; type: functional
Bacillus spizizenii = assay: Antibacterial activity against Bacillus subtilis ATCC 6633 after 18 to 24 hrs; type: functional
Bacillus [3] = assay: Potency index, ratio of norfloxacin MIC to compound MIC for Bacillus proteus ATCC 13315; type: functional
Staphylococcus aureus [4] = assay: Antibacterial activity against Staphylococcus aureus ATCC 25923 after 18 to 24 hrs; type: functional
Eberthella typhosa [5] = assay: Potency index, ratio of norfloxacin MIC to compound MIC for Eberthella typhosa ATCC 14028; type: functional
Pseudomonas aeruginosa = assay: Antibacterial activity against Pseudomonas aeruginosa ATCC 9027 after 18 to 24 hrs; type: functional
Staphylococcus aureus [6] = assay: Antibacterial activity against methicillin-resistant Staphylococcus aureus N315 after 18 to 24 hrs; type: functional
[7] = Cytotoxicity against rat PC12 cells assessed as reduction in cell viability at 256 ug/mL after 72 hrs by MTT assay; type: cell-based; conditions: pc-12, 72 h
In short: (§2)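 PC12 and human hepatocyte LO2 cells were exposed to compound at 8–512 µg/mL in twofold steps. Viability was read by colorimetric MTT assay, with norfloxacin as positive control. Each value is the mean of three replicates.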

[8] = Cytotoxicity against human LO2 cells assessed as reduction in cell viability at 256 ug/mL after 72 hrs by MTT assay; type: cell-based; conditions: l02, 72 h; in short: as §2
[9] = Cytotoxicity against rat PC12 cells assessed as reduction in cell viability at 128 ug/mL after 72 hrs by MTT assay; type: cell-based; conditions: pc-12, 72 h; in short: as §2
Calf thymus DNA = assay: Binding affinity to calf thymus double stranded DNA assessed as hypochromic effect in absence of Mg2+ ion by […] spectroscopic analysis; type: nucleic-acid assay; conditions: Bos taurus
[10] = Cytotoxicity against human LO2 cells assessed as reduction in cell viability at 128 ug/mL after 72 hrs by MTT assay; type: cell-based; conditions: l02, 72 h; in short: as §2
[11] = Inhibition of Escherichia coli DNA gyrase assessed as reduction in enzyme-mediated supercoiling of pBR322 DNA after 1.5 hrs by agarose gel electrophoresis method
[12] = Cytotoxicity against human LO2 cells assessed as cell viability at 512 ug/mL after 72 hrs by MTT assay; type: cell-based; conditions: l02, 72 h; in short: as §2
Eberthella typhosa [13] = assay: as §1; type: functional

Row | Structure (SMILES) | MIC (Bacillus [1]) [µg/mL] | MIC [2] [µg/mL] | MIC (Micrococcus luteus) | MIC (Escherichia coli) | MIC (Bacillus spizizenii) | Ratio (Bacillus [3]) | MIC (Staphylococcus aureus [4]) | Ratio (Eberthella typhosa [5]) | MIC (Pseudomonas aeruginosa) [µg/mL] | MIC (Staphylococcus aureus [6]) | Activity [7] | Activity [8] | Activity [9] | Activity (Calf thymus DNA) [%] | Activity [10] | IC50 [11] [µM] | Activity [12] | MIC (Eberthella typhosa [13])
1 | CCn1cc(-c2csc(N)n2)c(=O)c2cc(F)c(F)cc21 | 0.6 (≈ 1.95 µM) | 1.2 (≈ 3.9 µM) | 5.3 µg/mL (≈ 17.2 µM) | 256 µg/mL (≈ 833 µM) | 26.7 µg/mL (≈ 86.9 µM) | 22 | 0.8 µg/mL (≈ 2.6 µM) | 4 | 78.6 (≈ 256 µM) | 213 µg/mL (≈ 694 µM) |  |  |  |  |  |  |  | 
2 | CCn1cc(-c2csc(N)n2)c(=O)c2cc(F)c(N3CCNCC3)cc21 | 2 (≈ 5.36 µM) | 10.7 (≈ 28.7 µM) | 64.2 µg/mL (≈ 172 µM) | 16 µg/mL (≈ 42.8 µM) | 10.7 µg/mL (≈ 28.7 µM) |  | 16 µg/mL (≈ 42.8 µM) |  | 4 (≈ 10.7 µM) | 32.1 µg/mL (≈ 86 µM) |  |  |  |  |  |  |  | 
3 | CCn1cc(-c2csc(N)n2)c(=O)c2cc(F)c(N3CCOCC3)cc21 | 1.7 (≈ 4.54 µM) | 14.7 (≈ 39.3 µM) | 13.3 µg/mL (≈ 35.5 µM) | 6 µg/mL (≈ 16 µM) | 18.7 µg/mL (≈ 49.9 µM) |  | 0.8 µg/mL (≈ 2.14 µM) |  | 10.7 (≈ 28.6 µM) | 32 µg/mL (≈ 85.5 µM) |  |  |  |  |  |  |  | 
4 | CCn1cc(C(=O)O)c(=O)c2cc(F)c(N3CCNCC3)cc21 [NORFLOXACIN] | 13.3 (≈ 41.6 µM) | 5.3 (≈ 16.6 µM) | 2.7 µg/mL (≈ 8.46 µM) | 4.3 µg/mL (≈ 13.5 µM) | 1.3 µg/mL (≈ 4.07 µM) |  | 0.8 µg/mL (≈ 2.51 µM) |  | 1.7 (≈ 5.32 µM) | 10.7 µg/mL (≈ 33.5 µM) | Toxic | Toxic | Toxic | 16 | Toxic | 18.2 | Toxic | 
5 | CCn1cc(C(C)=O)c(=O)c2cc(N3CCOCC3)c(Cl)cc21 | 13.3 (≈ 39.7 µM) | 37.3 (≈ 111 µM) | 53.3 µg/mL (≈ 159 µM) | inactive | inactive |  | inactive |  | 42.7 (≈ 128 µM) | 128 µg/mL (≈ 382 µM) |  |  |  |  |  |  |  | 
6 | CCn1cc(-c2csc(N)n2)c(=O)c2cc(F)c(N3CCN(C(=O)OC(C)(C)C)CC3)cc21 | 2.6 (≈ 5.49 µM) | 5.3 (≈ 11.2 µM) | 32 µg/mL (≈ 67.6 µM) | 10.7 µg/mL (≈ 22.6 µM) | 42.7 µg/mL (≈ 90.2 µM) |  | 64 µg/mL (≈ 135 µM) |  | 8 (≈ 16.9 µM) | 10.7 µg/mL (≈ 22.6 µM) |  |  |  |  |  |  |  | 
7 | CCn1cc(-c2csc(N)n2)c(=O)c2cc(F)c(N3CCCCC3)cc21 | 37.3 (≈ 100 µM) | 74.7 (≈ 201 µM) | inactive | 128 µg/mL (≈ 344 µM) | 42.7 µg/mL (≈ 115 µM) |  | 64 µg/mL (≈ 172 µM) |  | 42.7 (≈ 115 µM) | 53.3 µg/mL (≈ 143 µM) |  |  |  |  |  |  |  | 
8 | CCn1cc(-c2csc(N)n2)c(=O)c2cc(F)c(N3CCCC3)cc21 | 128 (≈ 357 µM) | 42.7 (≈ 119 µM) | 107 µg/mL (≈ 298 µM) | 9.3 µg/mL (≈ 25.9 µM) | 53.3 µg/mL (≈ 149 µM) |  | 32 µg/mL (≈ 89.3 µM) |  | 42.7 (≈ 119 µM) | 17.3 µg/mL (≈ 48.3 µM) |  |  |  |  |  |  |  | 
9 | CCn1cc(-c2csc(N)n2)c(=O)c2cc(N3CCNCC3)c(Cl)cc21 | 6.4 (≈ 16.4 µM) | 8 (≈ 20.5 µM) | 32 µg/mL (≈ 82.1 µM) | 128 µg/mL (≈ 328 µM) | 2 µg/mL (≈ 5.13 µM) |  | 8 µg/mL (≈ 20.5 µM) |  | 10.7 (≈ 27.4 µM) | inactive |  |  |  |  |  |  |  | 
10 | CCn1cc(-c2csc(N)n2)c(=O)c2cc(F)ccc21 | 10.7 (≈ 37 µM) | 21.3 (≈ 73.6 µM) | 18.7 µg/mL (≈ 64.6 µM) | 24 µg/mL (≈ 82.9 µM) | 3.3 µg/mL (≈ 11.4 µM) |  | 128 µg/mL (≈ 442 µM) |  | 13.3 (≈ 46 µM) | inactive |  |  |  |  |  |  |  | 
11 | CCn1cc(-c2csc(N)n2)c(=O)c2cccc(F)c21 | 256 (≈ 885 µM) |  | 2.7 µg/mL (≈ 9.33 µM) | 9.3 µg/mL (≈ 32.1 µM) | 13.3 µg/mL (≈ 46 µM) |  | inactive |  | 24 (≈ 82.9 µM) | inactive |  |  |  |  |  |  |  | inactive
12 | CCn1cc(C(C)=O)c(=O)c2cc(N3CCCC3)c(Cl)cc21 | 64 (≈ 201 µM) | 18.7 (≈ 58.7 µM) | 10.7 µg/mL (≈ 33.6 µM) | 26.7 µg/mL (≈ 83.8 µM) | 10.7 µg/mL (≈ 33.6 µM) |  | 18.7 µg/mL (≈ 58.7 µM) |  | 9.3 (≈ 29.2 µM) | 16 µg/mL (≈ 50.2 µM) |  |  |  |  |  |  |  | 
13 | CCn1cc(-c2csc(N)n2)c(=O)c2cc(F)c(Cl)cc21 | 3.3 (≈ 10.2 µM) | 2.6 (≈ 8.03 µM) | 26.6 µg/mL (≈ 82.2 µM) | 6.7 µg/mL (≈ 20.7 µM) | 10.6 µg/mL (≈ 32.7 µM) |  | inactive |  | 1.6 (≈ 4.94 µM) | 8 µg/mL (≈ 24.7 µM) |  |  |  |  |  |  |  | 
